These results are taken from ChEMBL document CHEMBL4017537, “Discovery of a Potent and Specific M. tuberculosis Leucyl-tRNA Synthetase Inhibitor: (S)-3-(Aminomethyl)-4-chloro-7-(2-hydroxyethoxy)benzo[c][1,2]oxaborol-1(3H)-ol (GSK656)” (J Med Chem, 2017).

For orientation: IC50 means the concentration that gives 50% inhibition. What is called half-life is the time needed for the level to fall by half in the phase considered. A higher half-life goes with slow loss. As a reminder, the clearance is the volume of plasma or blood freed of the substance per unit of time. What is called Cmax is the highest concentration seen after dosing. A word on the Tmax: it is the time at which the peak concentration occurs. In general, AUC(0-t) refers to exposure summed from dosing to a finite time, without extrapolation to infinity. Low values mean low exposure, high ones high exposure. One may read the AUC(0-inf) as the area under the concentration-time curve extrapolated to infinity. Read a high AUC(0-inf) as high exposure. As usually defined, the bioavailability is the share of a dose that reaches the circulation, judged against a reference dose that is usually intravenous. A higher bioavailability goes with much systemic uptake.

The target of series [1] is Leucine--tRNA ligase, cytoplasmic (Homo sapiens, UniProt Q9P2J5). The experiment in a line: Inhibition of human N-terminal 6His-tagged cytoplasmic LeuRS expressed in Escherichia coli BL21(DE3) assessed as […] after 20 mins by liquid scintillation counting analysis.
The nature of series [2]: Volume of distribution at steady state in C57BL/6 mouse at 5.5 mg/kg, iv administered as single dose measured up to 24 hrs by LC-MS/MS analysis. In kind it is ADME, organism-based. The conditions noted are these: in vivo, read-out: Vdss. In short, it runs like this: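 C57BL/6 female mice (18−20 g) got one intravenous dose in saline. Whole blood (15 μL) was taken by lateral tail-vein puncture from each of 3 mice at 5, 15 and 30 min and at 1, 2, 4, 8 and 24 h postdose, and drug concentrations were measured in peripheral blood.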

Series [3] in a line: Half life in C57BL/6 mouse at 5.5 mg/kg, iv administered as single dose measured up to 24 hrs by LC-MS/MS analysis. In kind it is ADME, organism-based. The note with it: in vivo.
In series [4] the test system is Mus musculus. The experiment in a line: Dose normalized AUC (0 to infinity) in C57BL/6 mouse at 5.5 mg/kg, iv administered as single dose measured up to 24 hrs by LC-MS/MS analysis. In kind it is ADME, organism-based. The conditions noted are these: in vivo.
Series [5] in a line: Clearance in C57BL/6 mouse at 5.5 mg/kg, iv administered as single dose measured up to 24 hrs by LC-MS/MS analysis. Type of series: ADME, organism-based. The note with it: in vivo.
The nature of series [6]: Cmax in C57BL/6 mouse at 30 mg/kg administered as single dose via oral gavage measured up to 24 hrs by LC-MS/MS analysis. In kind it is ADME, organism-based. Further details: dose 30 mg/kg, route oral. The note with it: in vivo.
A short description of series [7]: Tmax in C57BL/6 mouse at 30 mg/kg administered as single dose via oral gavage measured up to 24 hrs by LC-MS/MS analysis. Type of series: ADME, organism-based. The note with it: in vivo. A digest of the protocol: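 C57BL/6 female mice (18−20 g) got one oral gavage dose of 30 mg/kg in 1% methylcellulose. Peripheral whole blood was sampled from 15 min to 24 h postdose, n = 3 mice per time point, and drug concentrations were measured in blood.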

Series [8] is described as follows: AUC (0 to 24 hrs) in C57BL/6 mouse at 30 mg/kg administered as single dose via oral gavage by LC-MS/MS analysis. The conditions noted are these: in vivo. Further details: time < 24 hr, dose 30 mg/kg, route oral. In kind it is ADME, organism-based.
Series [9] concerns Mycobacterium tuberculosis. The experiment in a line: Antimicrobial activity against Mycobacterium tuberculosis H37Rv infected in C57BL/6J mouse assessed as bacterial load in lungs at 0.1 mg/kg qd administered for 8 consecutive weeks starting from 6 weeks post infection measured 24 hrs post last dose (reference value: 6.4 +/- 0.3 log10CFU). In kind it is functional. A digest of the protocol: (§1)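 C57BL/6J mice infected intratracheally with ~10² CFU M. tuberculosis H37Rv. Dosed QD, 7 days/week, for 8 weeks starting 6 weeks post-infection; killed ≥24 h after last dose. Lung homogenates plated on 7H11/10% OADC for 21 days at 37 °C. n = 3 per dose group, 7 for controls; mean (SD); ANOVA with Dunnett's test versus 14-week untreated.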

The test system of series [10] is Mycobacterium tuberculosis. Put plainly: Antimicrobial activity against Mycobacterium tuberculosis H37Rv infected in C57BL/6J mouse assessed as bacterial load in lungs at 0.3 mg/kg qd administered for 8 consecutive weeks starting from 6 weeks post infection measured 24 hrs post last dose (reference value: 6.4 +/- 0.3 log10CFU). In kind it is functional. A digest of the protocol:
as §1

In series [11] the test system is Mycobacterium tuberculosis. The experiment in a line: Antimicrobial activity against Mycobacterium tuberculosis H37Rv infected in C57BL/6J mouse assessed as bacterial load in lungs at 1 mg/kg qd administered for 8 consecutive weeks starting from 6 weeks post infection measured 24 hrs post last dose (reference value: 6.4 +/- 0.3 log10CFU). In kind it is functional. In short, it runs like this:
as §1

The test system of series [12] is Mycobacterium tuberculosis. Put plainly: Antimicrobial activity against Mycobacterium tuberculosis H37Rv infected in C57BL/6J mouse assessed as bacterial load in lungs at 3 mg/kg qd administered for 8 consecutive weeks starting from 6 weeks post infection measured 24 hrs post last dose (reference value: 6.4 +/- 0.3 log10CFU). Type of series: functional. In short, it runs like this:
as §1

In series [13] the test system is Mycobacterium tuberculosis. Put plainly: Antimicrobial activity against Mycobacterium tuberculosis H37Rv infected in C57BL/6J mouse assessed as bacterial load in lungs at 10 mg/kg qd administered for 8 consecutive weeks starting from 6 weeks post infection measured 24 hrs post last dose (reference value: 6.4 +/- 0.3 log10CFU). Type of series: functional. A digest of the protocol:
as §1

The subject of series [14] is Mycobacterium tuberculosis. The experiment in a line: Antimicrobial activity against Mycobacterium tuberculosis H37Rv infected in C57BL/6J mouse assessed as bacterial load in lungs at 30 mg/kg qd administered for 8 consecutive weeks starting from 6 weeks post infection measured 24 hrs post last dose (reference value: 6.4 +/- 0.3 log10CFU). Type of series: functional. In short, it runs like this:
as §1

The test system of series [15] is Mycobacterium tuberculosis. Put plainly: Antimicrobial activity against Mycobacterium tuberculosis H37Rv infected in C57BL/6J mouse assessed as log reduction in bacterial load in lungs administered qd for 8 consecutive weeks starting from 6 weeks post infection measured 24 hrs post last dose. In kind it is functional. A digest of the protocol:
as §1

A short description of series [16]: Toxicity in mouse administered qd. The conditions noted are these: in vivo.
A short description of series [17]: Toxicity in mouse. In kind it is organism-based. The note with it: in vivo.
A short description of series [18]: Clearance in C57BL/6 mouse at 28.5 mg/kg, iv administered as single dose measured up to 8 hrs by LC-MS/MS analysis. Type of series: ADME, organism-based. The note with it: in vivo.
A short description of series [19]: Half life in C57BL/6 mouse at 28.5 mg/kg, iv administered as single dose measured up to 8 hrs by LC-MS/MS analysis. Type of series: ADME, organism-based. The conditions noted are these: in vivo.
Series [20] can be described thus: AUC (0 to infinity) in C57BL/6 mouse at 28.5 mg/kg, iv administered as single dose measured up to 8 hrs by LC-MS/MS analysis. Type of series: ADME, organism-based. Further details: dose 28.5 mg/kg, time infinity, route intravenous. The conditions noted are these: in vivo.
Series [21] has as its system Mus musculus. Put plainly: Dose normalized AUC (0 to infinity) in C57BL/6 mouse at 28.5 mg/kg, iv administered as single dose measured up to 8 hrs by LC-MS/MS analysis. Type of series: ADME, organism-based. The note with it: in vivo.
The nature of series [22]: Cmax in C57BL/6 mouse at 26.1 mg/kg administered as single dose via oral gavage measured up to 24 hrs by LC-MS/MS analysis. The note with it: in vivo. Also noted: dose 26.1 mg/kg, route oral. Type of series: ADME, organism-based.
A short description of series [23]: Tmax in C57BL/6 mouse at 26.1 mg/kg administered as single dose via oral gavage measured up to 24 hrs by LC-MS/MS analysis. In kind it is ADME, organism-based. The conditions noted are these: in vivo.
Series [24] in a line: AUC (0 to 24 hrs) in C57BL/6 mouse at 26.1 mg/kg administered as single dose via oral gavage by LC-MS/MS analysis. In kind it is ADME, organism-based. The note with it: in vivo. Further details: dose 26.1 mg/kg, time < 24 hr, route oral.
In series [25] the test system is Mus musculus. The experiment in a line: Dose normalized AUC (0 to 24 hrs) in C57BL/6 mouse at 26.1 mg/kg administered as single dose via oral gavage by LC-MS/MS analysis. In kind it is ADME, organism-based. The conditions noted are these: in vivo.
Series [26] is described as follows: Oral bioavailability in C57BL/6 mouse at 26.1 mg/kg administered as single dose via gavage measured up to 24 hrs by LC-MS/MS analysis. In kind it is ADME, organism-based. The note with it: in vivo.
A short description of series [27]: AUC (0 to infinity) in CD-1 mouse at 30 mg/kg, iv after 24 hrs by LC-MS/MS analysis. In kind it is ADME, organism-based. Also noted: dose 30 mg/kg, route intravenous, time infinity. The note with it: in vivo.
The test system of series [28] is Mus musculus. The experiment in a line: Dose normalized AUC (0 to infinity) in CD-1 mouse at 30 mg/kg, iv after 24 hrs by LC-MS/MS analysis. Type of series: ADME, organism-based. The conditions noted are these: in vivo.
Series [29] is described as follows: AUC (0 to 24 hrs) in CD-1 mouse at 30 mg/kg administered via oral gavage by LC-MS/MS analysis. In kind it is ADME, organism-based. Further details: dose 30 mg/kg, time < 24 hr, route oral. The conditions noted are these: in vivo.
The subject of series [30] is Mus musculus. The experiment in a line: Dose normalized AUC (0 to 24 hrs) in CD-1 mouse at 30 mg/kg administered via oral gavage by LC-MS/MS analysis. Type of series: ADME, organism-based. The note with it: in vivo.
The subject of series [31] is Mus musculus. Put plainly: Toxicity in mouse at 50 mg/kg, qd. In kind it is organism-based. The conditions noted are these: in vivo.
The subject of series [32] is Mus musculus. The experiment in a line: Toxicity in mouse at 150 mg/kg. In kind it is organism-based. The note with it: in vivo. In short, it runs like this: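 Maximum single tolerated dose study: healthy mice each got one dose, and tolerability was judged across escalating dose levels.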

Chain of Leucine--tRNA ligase, cytoplasmic (Q9P2J5 whole entry): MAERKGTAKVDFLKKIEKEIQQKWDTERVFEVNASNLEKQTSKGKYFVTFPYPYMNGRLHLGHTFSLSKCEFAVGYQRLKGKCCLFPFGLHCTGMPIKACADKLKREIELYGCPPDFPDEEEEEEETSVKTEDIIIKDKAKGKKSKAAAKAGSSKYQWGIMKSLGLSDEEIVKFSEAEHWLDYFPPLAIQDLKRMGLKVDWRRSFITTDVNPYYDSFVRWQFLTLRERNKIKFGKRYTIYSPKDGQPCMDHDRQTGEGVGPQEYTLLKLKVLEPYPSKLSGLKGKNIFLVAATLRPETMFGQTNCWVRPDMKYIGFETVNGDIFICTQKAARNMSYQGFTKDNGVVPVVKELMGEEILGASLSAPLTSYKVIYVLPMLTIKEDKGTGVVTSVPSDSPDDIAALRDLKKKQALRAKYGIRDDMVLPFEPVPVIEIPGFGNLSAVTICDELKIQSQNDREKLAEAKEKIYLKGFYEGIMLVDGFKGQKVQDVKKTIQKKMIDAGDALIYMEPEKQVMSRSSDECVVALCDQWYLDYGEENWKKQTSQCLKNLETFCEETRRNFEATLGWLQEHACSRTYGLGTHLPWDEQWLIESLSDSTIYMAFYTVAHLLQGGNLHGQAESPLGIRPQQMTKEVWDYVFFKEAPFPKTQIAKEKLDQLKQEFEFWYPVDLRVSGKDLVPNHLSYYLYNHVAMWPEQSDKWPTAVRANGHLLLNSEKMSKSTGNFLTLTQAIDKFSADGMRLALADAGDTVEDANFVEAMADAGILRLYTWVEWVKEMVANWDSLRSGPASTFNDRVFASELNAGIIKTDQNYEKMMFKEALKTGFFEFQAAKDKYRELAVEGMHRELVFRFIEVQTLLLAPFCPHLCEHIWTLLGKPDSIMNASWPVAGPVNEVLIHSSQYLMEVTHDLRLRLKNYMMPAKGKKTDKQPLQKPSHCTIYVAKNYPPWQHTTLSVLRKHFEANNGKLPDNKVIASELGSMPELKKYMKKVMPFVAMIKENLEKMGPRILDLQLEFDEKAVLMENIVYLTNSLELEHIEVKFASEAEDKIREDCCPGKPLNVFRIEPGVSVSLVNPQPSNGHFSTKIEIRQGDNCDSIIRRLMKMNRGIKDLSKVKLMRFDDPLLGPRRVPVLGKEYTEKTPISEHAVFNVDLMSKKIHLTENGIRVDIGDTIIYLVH

For the compound `Cl.NC[C@H]1OB(O)c2c(OCCO)ccc(Cl)c21`, the IC50 in [1] was found to be 132 µM. The Vd in series [2] came out at 2.3 L/kg. In [3], this compound showed a half-life of 3.6 h. In the series on Mus musculus [4], this compound registered an AUC/dose of 2.03 µg·h/mL/mg/kg. In addition, the clearance in series [5] amounted to 8.5 mL/min/kg. Besides, the peak level in series [6] (Cmax) was 17800 ng/mL. Also, the Tmax in [7] is 0.9 h. The same compound displayed an AUC(0-t) at 24 h in [8] of 88200 ng·h/mL. Besides, the Activity came out at 6.4 log10CFU in [9]; 6 log10CFU in series [10]; 4.7 log10CFU in series [11]; 4.6 log10CFU in series [12]; 4.3 log10CFU in [13]; 4.4 log10CFU in series [14]. Besides, in series [15], the Activity entry was “Dose-dependent effect”. For the same compound, the MTD stood at 100 mg/kg in series [16] and 300 mg/kg in series [17].

In series [18], `CCOc1ccc(Br)c2c1B(O)O[C@@H]2CN` returned a clearance of 6.6 mL/min/kg. Besides, the half-life in series [19] was 3.1 h. In addition, the area under the curve AUC(0-inf) in series [20] was determined as 72300 ng·h/mL; in series [27], 43400 ng·h/mL. The AUC/dose in the series on Mus musculus [21] is 2.54 µg·h/mL/mg/kg; with Mus musculus [25], 2.98 µg·h/mL; in the series on Mus musculus [28], 1.45 µg·h/mL/mg/kg; with Mus musculus [30] it was 1.92 µg·h/mL. In addition, the peak level in series [22] (Cmax) was 11100 ng/mL. Further, in [23], the Tmax was 2 h. In addition, the AUC(0-t) at 24 h worked out at 77900 ng·h/mL in [24] and 57600 ng·h/mL in series [29]. Further, in series [26], the bioavailability stood at 100%. The Activity entry in the series on Mus musculus [31] and in the series with Mus musculus [32] was “Toxic” throughout.
